Assay results as given in ChEMBL document CHEMBL4270599, “Synthesis of a 3'-C-ethynyl-β-d-ribofuranose purine nucleoside library: Discovery of C7-deazapurine analogs as potent antiproliferative nucleosides” (Eur J Med Chem, 2018).

Columns and labels:
A498 = experiment: Growth inhibition of human A498 cells assessed as cell growth at 10^-6 M incubated for 48 hrs by sulforhodamine B assay relative to control; assay type: functional; conditions: A498, 48 h, read-out: Activity
HOP-92 [1] = experiment: Cytotoxicity against human HOP92 cells after 48 hrs by SRB assay; assay type: functional; conditions: HOP-92, 48 h
Malme-3M = experiment: Growth inhibition of human MALME-3M cells assessed as cell growth at 10^-8 M incubated for 48 hrs by sulforhodamine B assay relative to control; assay type: functional; conditions: read-out: Activity
HOP-92 [2] = experiment: Growth inhibition of human HOP92 cells assessed as cell growth at 10^-6 M incubated for 48 hrs by sulforhodamine B assay relative to control; assay type: functional; conditions: HOP-92, 48 h, read-out: Activity
HCT-15 [3] = experiment: Growth inhibition of human HCT15 cells assessed as cell growth at 10^-4 M incubated for 48 hrs by sulforhodamine B assay relative to control; assay type: functional; conditions: HCT-15, 48 h, read-out: Activity
HOP-92 [4] = experiment: Growth inhibition of human HOP92 cells assessed as cell growth at 10^-7 M incubated for 48 hrs by sulforhodamine B assay relative to control; assay type: functional; conditions: HOP-92, 48 h, read-out: Activity
UO-31 = experiment: Growth inhibition of human UO31 cells assessed as cell growth at 10^-6 M incubated for 48 hrs by sulforhodamine B assay relative to control; assay type: functional; conditions: UO-31, 48 h, read-out: Activity
UACC-257 [5] = experiment: Growth inhibition of human UACC257 cells assessed as cell growth at 10^-6 M incubated for 48 hrs by sulforhodamine B assay relative to control; assay type: functional; conditions: UACC-257, 48 h, read-out: Activity
HOP-92 [6] = experiment: Growth inhibition of human HOP92 cells assessed as cell growth at 10^-8 M incubated for 48 hrs by sulforhodamine B assay relative to control; assay type: functional; conditions: HOP-92, 48 h, read-out: Activity
NCI/ADR-RES [7] = experiment: Cytotoxicity against human NCI-ADR-RES cells after 48 hrs by SRB assay; assay type: functional
SK-MEL-5 = experiment: Growth inhibition of human SK-MEL-5 cells assessed as cell growth at 10^-6 M incubated for 48 hrs by sulforhodamine B assay relative to control; assay type: functional; conditions: SK-MEL-5, 48 h, read-out: Activity
SF-295 [8] = experiment: Growth inhibition of human SF295 cells assessed as cell growth at 10^-8 M incubated for 48 hrs by sulforhodamine B assay relative to control; assay type: functional; conditions: SF-295, 48 h, read-out: Activity
SW-620 = experiment: Growth inhibition of human SW620 cells assessed as cell growth at 10^-6 M incubated for 48 hrs by sulforhodamine B assay relative to control; assay type: functional; conditions: SW-620, 48 h, read-out: Activity
OVCAR-3 = experiment: Growth inhibition of human OVCAR3 cells assessed as cell growth at 10^-4 M incubated for 48 hrs by sulforhodamine B assay relative to control; assay type: functional; conditions: OVCAR-3, 48 h, read-out: Activity
SF-295 [9] = experiment: Cytotoxicity against human SF295 cells after 48 hrs by SRB assay; assay type: functional; conditions: SF-295, 48 h
HCT-116 = experiment: Growth inhibition of human HCT116 cells assessed as cell growth at 10^-8 M incubated for 48 hrs by sulforhodamine B assay relative to control; assay type: functional; conditions: HCT-116, 48 h, read-out: Activity
KM12 = experiment: Growth inhibition of human KM12 cells assessed as cell growth at 10^-6 M incubated for 48 hrs by sulforhodamine B assay relative to control; assay type: functional; conditions: KM12, 48 h, read-out: Activity
NCI-H522 = experiment: Growth inhibition of human NCI-H522 cells assessed as cell growth at 10^-7 M incubated for 48 hrs by sulforhodamine B assay relative to control; assay type: functional; conditions: NCI-H522, 48 h, read-out: Activity
HUVEC = experiment: Antiproliferative activity against HUVEC cells after 4 days by Coulter counter method; assay type: cell-based; conditions: Homo sapiens, 96 h
How it was run: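 Primary HUVEC, primary HMVEC-d and the HMEC-1 line seeded at 20,000 cells/well in gelatin-coated plates in EC growth medium (EGM2). After overnight incubation, 5-fold compound dilutions added. Cells proliferated four days with compound, then trypsinized and counted by Coulter counter to derive IC₅₀.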

UACC-257 [10] = experiment: Growth inhibition of human UACC257 cells assessed as cell growth at 10^-8 M incubated for 48 hrs by sulforhodamine B assay relative to control; assay type: functional; conditions: UACC-257, 48 h, read-out: Activity
NCI/ADR-RES [11] = experiment: Growth inhibition of human NCI/ADR-RES cells assessed as cell growth at 10^-5 M incubated for 48 hrs by sulforhodamine B assay relative to control; assay type: functional; conditions: read-out: Activity
U-251 = experiment: Growth inhibition of human U251 cells assessed as cell growth at 10^-8 M incubated for 48 hrs by sulforhodamine B assay relative to control; assay type: functional; conditions: U-251, 48 h, read-out: Activity
CCRF-CEM = experiment: Growth inhibition of human CCRF-CEM cells assessed as cell growth at 10^-6 M incubated for 48 hrs by sulforhodamine B assay relative to control; assay type: functional; conditions: read-out: Activity
BT-549 = experiment: Growth inhibition of human BT549 cells assessed as cell growth at 10^-6 M incubated for 48 hrs by sulforhodamine B assay relative to control; assay type: functional; conditions: BT-549, 48 h, read-out: Activity
LOX IMVI = experiment: Growth inhibition of human LOXIMVI cells assessed as cell growth at 10^-8 M incubated for 48 hrs by sulforhodamine B assay relative to control; assay type: functional; conditions: read-out: Activity
HCT-15 [12] = experiment: Growth inhibition of human HCT15 cells assessed as cell growth at 10^-6 M incubated for 48 hrs by sulforhodamine B assay relative to control; assay type: functional; conditions: HCT-15, 48 h, read-out: Activity
NCI-H460 = experiment: Cytotoxicity against human NCI-H460 cells after 48 hrs by SRB assay; assay type: functional; conditions: NCI-H460, 48 h
SK-MEL-28 = experiment: Growth inhibition of human SK-MEL-28 cells assessed as cell growth at 10^-6 M incubated for 48 hrs by sulforhodamine B assay relative to control; assay type: functional; conditions: SK-MEL-28, 48 h, read-out: Activity
HCT-15 [13] = experiment: Growth inhibition of human HCT15 cells assessed as cell growth at 10^-8 M incubated for 48 hrs by sulforhodamine B assay relative to control; assay type: functional; conditions: HCT-15, 48 h, read-out: Activity
M14 = experiment: Growth inhibition of human M14 cells assessed as cell growth at 10^-6 M incubated for 48 hrs by sulforhodamine B assay relative to control; assay type: functional; conditions: M14, 48 h, read-out: Activity
[14] = read-out: LC50 (the source's name)

C#C[C@@]1(O)[C@@H](CO)O[C@@H](n2cc(I)c3c(N)ncnc32)[C@@H]1O
growth at 1 µM (A498): 1 to 29%
GI50 (HOP-92 [1]; read-out: GI50): 0.025 to 0.217 µM
CC50 (HOP-92 [1]; [14]): > 100 µM
TGI (HOP-92 [1]; read-out: TGI): 0.991 to 4.98 µM
growth at 0.01 µM (Malme-3M): 85 to 98%
growth at 1 µM (HOP-92 [2]): 10%
growth at 100 µM (HCT-15 [3]): 1%
growth at 0.1 µM (HOP-92 [4]): 38 to 70%
growth at 1 µM (UO-31): 20 to 28%
growth at 1 µM (UACC-257 [5]): 72 to 79%
growth at 0.01 µM (HOP-92 [6]): 58 to 74%
GI50 (NCI/ADR-RES [7]; read-out: GI50): 0.0637 to 0.0839 µM
TGI (NCI/ADR-RES [7]; read-out: TGI): 4.19 to 14.9 µM
CC50 (NCI/ADR-RES [7]; read-out: pLC50 (the source's name) (converted)): > 100 µM
growth at 1 µM (SK-MEL-5): 14 to 26%
growth at 0.01 µM (SF-295 [8]): 90%
growth at 1 µM (SW-620): 12 to 17%
growth at 100 µM (OVCAR-3): 1 to 2%
GI50 (SF-295 [9]; read-out: GI50): 0.251 to 0.432 µM
CC50 (SF-295 [9]; [14]): > 100 µM
TGI (SF-295 [9]; read-out: TGI): 3.77 µM
TGI (SF-295 [9]; read-out: pTGI (converted)): 3.8 µM
growth at 0.01 µM (HCT-116): 83 to 95%
growth at 1 µM (KM12): 25 to 27%
growth at 0.1 µM (NCI-H522): 42 to 64%
IC50 (HUVEC): 0.0099 µM
growth at 0.01 µM (UACC-257 [10]): 89 to 91%
growth at 10 µM (NCI/ADR-RES [11]): -4%
growth at 0.01 µM (U-251): 94 to 99%
growth at 1 µM (CCRF-CEM): 17 to 23%
growth at 1 µM (BT-549): 17 to 32%
growth at 0.01 µM (LOX IMVI): 85 to 93%
growth at 1 µM (HCT-15 [12]): 11 to 20%
GI50 (NCI-H460; read-out: GI50): 0.0584 to 0.137 µM
CC50 (NCI-H460; [14]): 75.4 to 100 µM
TGI (NCI-H460; read-out: TGI): 1.67 to 2.18 µM
growth at 1 µM (SK-MEL-28): 62 to 78%
growth at 0.01 µM (HCT-15 [13]): 74 to 84%
growth at 1 µM (M14): 38 to 43%
